The record followed here is ChEMBL document CHEMBL4627404, “Design, Synthesis, and Activity Study of Water-Soluble, Rapid-Release Propofol Prodrugs” (J Med Chem, 2020).

A short description of series [1]: Toxicity in iv dosed drug naive Kunming mouse assessed as mouse survival dosed at 2 times anesthetic ED50. Conditions: in vivo. It is filed as organism-based. Put shortly:
(§1)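 Ten drug-naïve male KM mice (20-30 g) per drug received 2×ED50 by tail-vein injection. Onset is timed from end of injection to appearance of LORR. Duration is timed from LORR appearance to its recovery. Survival is recorded over the 10 mice.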

Series [2] in a line: Toxicity in iv dosed drug naive Kunming mouse. It is filed as organism-based. Conditions: in vivo. The essentials: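 Male KM mice (20-30 g), at least 20 drug-naïve animals per drug, given a tail-vein bolus over ~10 s. LD50 found by the up-and-down method.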
A short description of series [3]: Solubility in water measured per 100 ml. It is filed as physicochemical. Conditions: buffer.
The subject of series [4] is Mus musculus. In words: Anesthetic activity in iv dosed drug naive Kunming mouse assessed as loss of righting reflex. It is filed as functional. Put shortly: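 Male KM mice (20-30 g), at least 20 drug-naïve animals per drug, given a tail-vein bolus over ~10 s. Anaesthesia scored as loss of righting reflex. ED50 found by the up-and-down method and analysed by Dixon–Mood to give the median effective dose with 95% CI.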

Series [5] is described as follows: Drug metabolism in Kunming mouse plasma assessed as propofol release at 100 ug/ml incubated up to 120 mins by HPLC analysis relative to control. It is filed as ADME, cell-free. Conditions: 2 h.
The test system of series [6] is Mus musculus. In words: Anesthetic activity in iv dosed drug naive Kunming mouse assessed as time from end of injection to appearance of loss of righting reflex dosed at 2 times anesthetic ED50. It is filed as functional. Put shortly:
as §1

A short description of series [7]: Therapeutic index, ratio of LD50 for toxicity in iv dosed drug naive Kunming mouse to ED50 for anesthetic activity in iv dosed drug naive Kunming mouse assessed as loss of righting reflex. Type of series: organism-based. The following applies: in vivo, read-out: Ratio LD50/ED50. Put shortly: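 TI = LD50/ED50. Both values come from tail-vein bolus (~10 s) dosing of male KM mice (20-30 g, at least 20 drug-naïve per drug) by the up-and-down method. The ED50 end point is loss of righting reflex.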

Series [8] can be described thus: Drug metabolism in iv dosed drug naive Kunming mouse assessed dose of propofol released from prodrugs dosed at 2 times anesthetic ED50. Type of series: ADME, organism-based. Conditions: in vivo. Put shortly: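 Propofol delivered at 2×ED50 is calculated as (MW propofol/MW prodrug)×(2×ED50) mg/kg from the tail-vein ED50 in KM mice.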
The nature of series [9]: Stability in water at 10 mg/ml incubated for 4 hrs by HPLC analysis. Type of series: physicochemical. The following applies: buffer. The essentials: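 Aqueous solutions (10 mg/ml) held at 30 °C for 4 h before the plasma hydrolysis studies, n=3.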
Series [10] is described as follows: Stability in Kunming mouse plasma assessed as drug decomposition at 100 ug/ml incubated for 2 hrs by HPLC analysis. It is filed as ADME, cell-free.
The nature of series [11]: Stability in Kunming mouse plasma assessed as drug decomposition at 100 ug/ml incubated up to 120 mins by HPLC analysis. It is filed as ADME, cell-free. Conditions: 2 h. Put shortly:
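Mouse blood was heparinised at sampling and centrifuged at 3500×g for 5 min at 4 °C to obtain plasma. A 10 mg/ml aqueous stock was diluted 1:100 into plasma, giving a final 100 μg/ml, and shaken at 37 °C for 2 h. The read-out was the percentage of propofol released, given as mean ± SD. Water stability (30 °C, 4 h, n=3) was checked beforehand.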

A short description of series [12]: Solubility in water. Type of series: physicochemical.

The source made the active and inactive calls. The calls are words filed in the database; no cut-off is given here.

Turning to `CC(C)c1cccc(C(C)C)c1OC(=O)COC(=O)CN1CCOCC1.Cl`, the survival in series [1] was found to be 100%. The compound further showed a median lethal dose (LD50) in [2] of 132 mg/kg. Moreover, in series [3], the solubility was found to be 76.33 g. Further, the 50% effective dose (ED50) in [4] stood at 28.1 mg/kg. Besides, the Drug metabolism entry is “Metabolite_Detected” in [5] and 25.1 mg/kg in [8]. Moreover, the Time in [6] was 3.1 s. Also, in [7], the selectivity ratio came out at 4.7.

Turning to `CC(C)c1cccc(C(C)C)c1OC(=O)OCC(=O)[O-].[Na+]`, in series [4], the ED50 entry was “inactive”. The Stability entry in series [9] is recorded as “Stable”.

Turning to `CC(C)c1cccc(C(C)C)c1OC(=O)COC(=O)CCC(=O)[O-].[Na+]`, the survival in series [1] amounted to 80%. Also, the LD50 in series [2] stood at 205 mg/kg. Further, the ED50 in series [4] amounted to 73.1 mg/kg. Moreover, the Drug metabolism result in series [5] was “Metabolite_Detected”; in series [8] it was 75.7 mg/kg. In addition, the Time in series [6] was 25.5 s. Moreover, the selectivity ratio in [7] amounted to 2.8.

On to `CC(C)c1cccc(C(C)C)c1OC(=O)COC(=O)CN1CCCCC1.Cl`, for which, in series [1], the survival was found to be 100%. This compound also registered a 50% lethal dose (LD50) in [2] of 91.4 mg/kg. The compound also returned a solubility in series [3] of 85.86 g. For the same compound, the ED50 in series [4] amounted to 22.3 mg/kg. Further, the Time in series [6] was determined as 3 s. The selectivity ratio in [7] is 4.1. The Drug metabolism in series [8] was found to be 22 mg/kg.

For the compound `CC(C)c1cccc(C(C)C)c1OC(=O)COC(=O)C1CCCCN1.Cl` (stereo not given), the survival in series [1] stood at 20%. This compound showed an LD50 in series [2] of 54.4 mg/kg. The 50% effective dose (ED50) in [4] worked out at 20.8 mg/kg. Further, the Time in series [6] is listed as 10.6 s. Besides, the selectivity ratio in [7] came out at 2.6. Further, the Drug metabolism in series [8] was determined as 19.3 mg/kg.

Take `CC(C)c1cccc(C(C)C)c1OC(=O)OCCC(=O)[O-].[Na+]`: the ED50 entry in series [4] was “inactive”. Also, in series [9], the Stability entry is “Stable”.

With `CC(C)c1cccc(C(C)C)c1OCOP(=O)([O-])[O-].[Na+].[Na+]` [FOSPROPOFOL DISODIUM], the survival in series [1] was 100%. In series [2], this compound yielded an LD50 of 288 mg/kg. Also, the ED50 in [4] was found to be 105 mg/kg. The Time in series [6] was determined as 46.4 s. Further, the selectivity ratio in series [7] was found to be 2.8. For the same compound, in [8], the Drug metabolism was 112.7 mg/kg.

As to `CC(C)c1cccc(C(C)C)c1OC(=O)COC(C(=O)[O-])C(=O)[O-].[Na+].[Na+]`, in series [4], the ED50 result was “inactive”. In addition, the Stability result in [10] was “Stable”.

Take `CC(C)c1cccc(C(C)C)c1OC(=O)OC(C(=O)[O-])C(=O)[O-].[Na+].[Na+]`: the Stability entry in [11] and in series [9] was “Stable” throughout. In addition, the ED50 result in series [4] is “inactive”.

Take `CC(C)c1cccc(C(C)C)c1OC(=O)COC(=O)CC(=O)[O-].[Na+]`: the survival in [1] was 100%. In [2], this compound had an LD50 of 244 mg/kg. The ED50 in series [4] amounted to 75.9 mg/kg. Moreover, the Time in series [6] was found to be 72.2 s. In addition, in [7], the selectivity ratio was determined as 3.2. In series [8], the Drug metabolism was determined as 76 mg/kg.

For `CC(C)c1cccc(C(C)C)c1OC(=O)COC(=O)CN1CCCC1.Cl`, in [1], the survival is 100%. In series [2], this compound showed an LD50 of 92.1 mg/kg. Also, in [3], the solubility was 83.96 g. Also, the median effective dose (ED50) in [4] is 25.2 mg/kg. The Time in [6] was determined as 4 s. Besides, in series [7], the selectivity ratio came out at 3.6. Further, in series [8], the Drug metabolism turned out to be 23.4 mg/kg.

With `CC(C)c1cccc(C(C)C)c1OC(=O)CN1CCOCC1`, in series [1], the survival came to 30%. The median lethal dose (LD50) in [2] was 75 mg/kg. The ED50 in series [4] was 36.6 mg/kg. Moreover, in [6], the Time is 12 s. Besides, in series [7], the selectivity ratio is 2.1. In addition, the Drug metabolism in series [8] worked out at 42.7 mg/kg.

Turning to `CC(C)c1cccc(C(C)C)c1OC(=O)COC(=O)CN(C)C.Cl`, the survival in series [1] was 40%. Also, the LD50 in [2] amounted to 93.8 mg/kg. The ED50 in series [4] amounted to 40.2 mg/kg. Besides, the Time in series [6] turned out to be 4.6 s. Further, the selectivity ratio in series [7] came to 2.3. In addition, the Drug metabolism in [8] turned out to be 40.1 mg/kg.

For the compound `CC(C)c1cccc(C(C)C)c1O` [PROPOFOL], in [1], the survival was found to be 100%. The same compound showed an LD50 in series [2] of 52.2 mg/kg. The solubility in series [3] amounted to 1.53 ×10⁻² g. Also, the Time in series [6] worked out at 1 s. Further, in series [7], the selectivity ratio turned out to be 4.5. Further, the Drug metabolism in [8] stood at 23.4 mg/kg.

For `CNCC(=O)OCC(=O)Oc1c(C(C)C)cccc1C(C)C.Cl`, in series [1], the survival was 60%. This compound gave a median lethal dose (LD50) in series [2] of 60.8 mg/kg. The ED50 in series [4] came to 29.6 mg/kg. The Time in [6] was found to be 8 s. In addition, the selectivity ratio in series [7] stood at 2. Further, the Drug metabolism in series [8] was 30.7 mg/kg.

Consider `CC(C)c1cccc(C(C)C)c1OC(=O)COCC(=O)[O-].[Na+]`, for which, in series [1], the survival was determined as 100%. In [12], the solubility is < 20 mg/mL. In [4], the ED50 turned out to be 65.7 mg/kg. Further, the Time in [6] came out at 82.3 s. The Drug metabolism in series [8] stood at 74 mg/kg.

For `CC(C)c1cccc(C(C)C)c1OC(=O)COC(=O)CN.Cl`, the survival in series [1] was 10%. The compound also registered an LD50 in series [2] of 89.2 mg/kg. Further, the ED50 in series [4] was found to be 34.3 mg/kg. Moreover, the Time in series [6] worked out at 9.1 s. Further, the selectivity ratio in series [7] stood at 2.6. The Drug metabolism in series [8] worked out at 37.1 mg/kg.

As for `CC(C)c1cccc(C(C)C)c1OC(=O)COC(=O)C1COCCN1.Cl` (stereo not given), the survival in series [1] came to 60%. In series [2], this compound returned an LD50 of 69.6 mg/kg. For the same compound, the ED50 in series [4] is 30.4 mg/kg. The Time in [6] came to 6.7 s. Besides, in [7], the selectivity ratio is 2.3. In addition, the Drug metabolism in series [8] was 28.1 mg/kg.

In the case of `CC(C)c1cccc(C(C)C)c1OC(=O)OC(CC(=O)[O-])C(=O)[O-].[Na+].[Na+]` (stereo not given), the Stability result in [11] and in [9] was “Stable” in each case. In series [4], the ED50 entry is “inactive”.

For the compound `CC(C)c1cccc(C(C)C)c1OC(=O)COC(=O)CN1CCN(C)CC1.Cl`, the survival in [1] was found to be 70%. Also, in series [2], the LD50 is 91.6 mg/kg. Also, in series [4], the ED50 was found to be 40.3 mg/kg. Also, the Time in [6] is 2.4 s. Further, in series [7], the selectivity ratio was 2.3. For the same compound, in [8], the Drug metabolism amounted to 34.8 mg/kg.

With `CC(C)c1cccc(C(C)C)c1OC(=O)COC(=O)[C@H](C)N.Cl`, the survival in series [1] was 50%. The same compound yielded a median lethal dose (LD50) in series [2] of 51.9 mg/kg. Moreover, the 50% effective dose (ED50) in series [4] turned out to be 20.5 mg/kg. Moreover, the Time in series [6] came to 18.2 s. In [7], the selectivity ratio is 2.5. In addition, in series [8], the Drug metabolism worked out at 21.2 mg/kg.

With `CC(C)c1cccc(C(C)C)c1OC(=O)CSCC(=O)[O-].[Na+]`, the survival in [1] came out at 0%. The same compound yielded an LD50 in series [2] of 222 mg/kg. In series [4], the ED50 came to 190 mg/kg. The Stability result in [10] was “Stable”. The Time in series [6] worked out at 20.2 s. In addition, the selectivity ratio in series [7] turned out to be 1.2. The Drug metabolism in [8] came out at 203.6 mg/kg.

On to `CC(C)c1cccc(C(C)C)c1OC(=O)CNCC(=O)O.Cl`, for which the solubility in series [12] is < 10 mg/mL.
